The source of these data is ChEMBL document CHEMBL3098012, “A novel tamoxifen derivative, ridaifen-F, is a nonpeptidic small-molecule proteasome inhibitor” (Eur J Med Chem, 2014).

Data set [1] concerns the target T1, Proteasome Macropain subunit MB1 (Homo sapiens) (UniProt P28074).
T1 sequence (whole entry): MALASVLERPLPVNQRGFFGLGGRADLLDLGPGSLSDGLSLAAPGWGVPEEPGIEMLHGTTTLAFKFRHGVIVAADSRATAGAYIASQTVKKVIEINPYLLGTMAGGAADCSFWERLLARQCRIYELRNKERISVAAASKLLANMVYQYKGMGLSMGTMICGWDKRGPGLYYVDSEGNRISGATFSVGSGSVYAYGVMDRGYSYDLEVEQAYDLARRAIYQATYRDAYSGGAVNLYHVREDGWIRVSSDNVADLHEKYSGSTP
Put plainly: Inhibition of chymotrypsin-like activity of human 20S proteasome beta 5 subunit assessed as hydrolysis of succinyl-LLVY-AMC fluorogenic substrate at 10 uM measured for 1 hr by fluorometric analysis relative to control. Further details: scale not given: the % may be the effect or the level left.

Data set [2] has as its target Proteasome Macropain subunit (Homo sapiens) (UniProt P49721). Put plainly: Inhibition of trypsin-like activity of human 20S proteasome beta 2 subunit assessed as hydrolysis of Boc-LRR-AMC fluorogenic substrate at 10 uM measured for 1 hr by fluorometric analysis relative to control. Further details: scale not given: the % may be the effect or the level left.
The target in data set [3] is T2, Proteasome component C5 (Homo sapiens) (UniProt P20618).
T2 sequence (whole entry): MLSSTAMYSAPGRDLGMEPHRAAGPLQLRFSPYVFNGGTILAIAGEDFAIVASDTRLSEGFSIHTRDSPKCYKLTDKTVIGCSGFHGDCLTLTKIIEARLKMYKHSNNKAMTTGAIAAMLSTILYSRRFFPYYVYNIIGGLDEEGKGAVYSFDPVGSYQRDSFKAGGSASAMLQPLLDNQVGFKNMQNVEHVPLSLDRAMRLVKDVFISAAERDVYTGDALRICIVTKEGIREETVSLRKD
The experiment in a line: Inhibition of PGPH-like activity of human 20S proteasome beta 1 subunit assessed as hydrolysis of Z-LLE-AMC fluorogenic substrate at 10 uM measured for 1 hr by fluorometric analysis relative to control. Further details: scale not given: the % may be the effect or the level left.

Data set [4] is described as follows: Inhibition of chymotrypsin-like activity of Saccharomyces cerevisiae 20S proteasome beta 5 subunit.
A short description of data set [5]: Cytotoxicity against ER-negative HEK293 cells after 48 hrs by MTT assay. In kind it is cell-based. The following applies: human. The gist of the method:
(§1)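 HEK293 (DMEM) or HL-60 (IMDM) cells, each with 10% FBS plus penicillin/streptomycin, seeded 5×10^3 cells/well in duplicate. Exposed 48 h to compound at […]. MTT reduction read as 560/750 nm absorbance ratio after HCl/2-propanol extraction. CyT50 from inhibition curve; means of triplicate.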

Data set [6] deals with T3, Proteasome Macropain subunit MB1 (Homo sapiens, UniProt P28074).
T3 sequence (P28074 whole entry): T1 sequence (whole entry)
The experiment in a line: Inhibition of chymotrypsin-like activity of human 20S proteasome beta 5 subunit assessed as hydrolysis of succinyl-LLVY-AMC fluorogenic substrate measured for 1 hr by fluorometric analysis. The gist of the method:
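Purified human 20S proteasome (0.1 µg) incubated at 37 °C with 50 µM succinyl-LLVY-AMC (CT-L) or 20 µM Z-LLE-AMC (PGPH) and compound at 0.01–10 µM in 25 mM HEPES, 0.5 mM EDTA, 0.03% SDS. IC50 taken from inhibition curve; means of three experiments.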

Data set [7] concerns the target T1, Proteasome Macropain subunit MB1 (Homo sapiens). Put plainly: Inhibition of biotin-labeled belactosin A binding to human 20S proteasome beta 5 subunit at 1 to 100 uM preincubated for 1 hr followed by biotin-labeled belactosin A treatment measured after 1 hr by Western blotting analysis. The gist of the method:
(§2)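 Purified human 20S proteasome preincubated 1 h at 37 °C with varying compound levels, then biotin-belactosin A added to 1 µM for a further 1 h. Proteins separated by SDS-PAGE, blotted to PVDF, milk-blocked; biotin-labelled subunits detected with streptavidin-HRP and ECL.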
Background: Immunoblotting shows a protein as a band on a membrane.

In data set [8] the test system is HeLa. Put plainly: Inhibition of proteasome in human HeLa cells assessed as accumulation of ubiquitinated proteins at 30 uM after 24 hrs by Western blotting analysis. In kind it is cell-based. Put shortly: (§3)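 HeLa cells, 4×10^5 cells/well, treated 24 h with compound; vehicle control 0.25% DMSO. Lysed in Tris–HCl/2% SDS/glycerol buffer with protease and phosphatase inhibitors; 30 µg protein run on SDS-PAGE, PVDF blot probed with anti-ubiquitin (1:200), actin as loading reference, HRP secondary, ECL detection.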

In data set [9] the test system is HeLa. The experiment in a line: Cell cycle arrest in human HeLa cells assessed as accumulation at sub G1 phase at 60 uM after 24 hrs by propidium iodide staining-based flow cytometric analysis (reference value: 2.2%). The data set is classed as functional. Background: Flow cytometry measures light scatter and fluorescence of single cells or particles in a stream.

Data set [10] concerns the target T3, Proteasome Macropain subunit MB1. The experiment in a line: Noncompetitive inhibition of chymotrypsin-like activity of human 20S proteasome beta 5 subunit assessed as hydrolysis of succinyl-LLVY-AMC fluorogenic substrate Lineweaver-Burk plot analysis.
Data set [11] relates to HeLa. Put plainly: Induction of apoptosis in human HeLa cells assessed as caspase 3 cleavage at 1 to 30 uM after 24 hrs by Western blotting analysis. The data set is classed as functional, cell-based.
Data set [12] has as its system HeLa. Put plainly: Cell cycle arrest in human HeLa cells assessed as accumulation at sub G1 phase at 10 uM after 24 hrs by propidium iodide staining-based flow cytometric analysis (reference value: 2.2%). The data set is classed as functional.
In data set [13] the target is T2, Proteasome component C5 (Homo sapiens). The experiment in a line: Inhibition of biotin-labeled belactosin A binding to human 20S proteasome beta 1 subunit at 10 uM preincubated for 1 hr followed by biotin-labeled belactosin A treatment measured after 1 hr by Western blotting analysis. Put shortly:
as §2

Data set [14] has as its target T1, Proteasome Macropain subunit MB1 (Homo sapiens). The experiment in a line: Inhibition of biotin-labeled belactosin A binding to human 20S proteasome beta 5 subunit at 100 uM preincubated for 1 hr followed by biotin-labeled belactosin A treatment measured after 1 hr by Western blotting analysis. Put shortly: as §2
Data set [15] deals with T2, Proteasome component C5 (Homo sapiens). The experiment in a line: Inhibition of biotin-labeled belactosin A binding to human 20S proteasome beta 1 subunit preincubated for 1 hr followed by biotin-labeled belactosin A treatment measured after 1 hr by Western blotting analysis. Put shortly: as §2
For data set [16], the species on record is Homo sapiens. The experiment in a line: Inhibition of cathepsin (unknown origin) at >10 uM.
For data set [17], the species on record is Homo sapiens. The experiment in a line: Inhibition of calpain (unknown origin) at >10 uM.
Data set [18] has as its system HeLa. Put plainly: Induction of apoptosis in human HeLa cells assessed as PARP cleavage after 24 hrs by Western blotting analysis. The data set is classed as functional, cell-based. Put shortly:
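HeLa cells seeded 4×10^5 cells/well, incubated 24 h with varying compound concentrations; PARP cleavage detected in lysates by Western blotting.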

For a further data set, the system named is HL-60. Put plainly: Cytotoxicity against […] human HL60 cells after 48 hrs by MTT assay. The data set is classed as functional. Particulars: HL-60, 48 h. Put shortly:
as §1
On the technique in general: Tetrazolium dyes change colour on reduction, which living cells bring about.

The subject of data set [19] is HeLa. Put plainly: Inhibition of proteasome in human HeLa cells assessed as accumulation of ubiquitinated proteins at 10 uM after 24 hrs by Western blotting analysis. In kind it is cell-based. The gist of the method:
as §3

Data set [20] has as its target T2, Proteasome component C5 (Homo sapiens). Particulars: 10 to 20 uM.
Data set [21] addresses Proteasome Macropain subunit (Homo sapiens) (UniProt P49721). Particulars: 10 to 20 uM.
Data set [22] deals with T1, Proteasome Macropain subunit MB1 (Homo sapiens). The following applies: 10 to 20 uM.

Active and inactive are the calls of the source. No cut-off for these calls is given here. Peptide text beside a SMILES is read from it. * marks the point of attachment. Cbz = O=C(OCc1ccccc1)*

Proteasome Macropain subunit (Homo sapiens), sequence (P49721 whole entry): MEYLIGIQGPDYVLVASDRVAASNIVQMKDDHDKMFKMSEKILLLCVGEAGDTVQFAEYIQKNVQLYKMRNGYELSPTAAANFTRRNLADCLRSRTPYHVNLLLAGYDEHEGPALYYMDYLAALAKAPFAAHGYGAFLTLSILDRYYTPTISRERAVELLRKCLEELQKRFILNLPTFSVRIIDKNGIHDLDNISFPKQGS

On to `CC/C(=C(\c1ccccc1)c1ccc(OCCN(C)C)cc1)c1ccccc1`, for which the values for the Activity in data set [1], in data set [2] and in [3] were 145%, 112% and 85%, respectively.
In the case of `CCC(=C(c1ccc(OCCN2CCCCCC2)cc1)c1ccc(OCCN2CCCCCC2)cc1)c1ccccc1`, the IC50 in [4] was found to be 1800 nM; in data set [6], 640 nM. The compound also registered a CC50 at 48 h in data set [5] of 4.38 µM. Further, the inhibition entry (in data set [7]; in the data set with HeLa [8]; in [13]; in data set [14]) was “Active” throughout. In addition, the Activity in the data set with HeLa [9] is 4.7%; in the data set with HeLa [12], 3.4%; in the data set on HeLa [18], “Dose-dependent effect”. For the same compound, the inhibition constant Ki in data set [10] was determined as 580 nM. In addition, the outcome with HeLa [11] was Active. The inhibition result in data set [15] is “Dose-dependent effect”. In addition, the inhibition entry in the data set filed under Homo sapiens [16] and in the data set listed under Homo sapiens [17] was “inactive” in each case. The CC50 in the data set with HL-60 worked out at 3.42 µM.
In the case of `CC(C)C[C@@H](C=O)NC(=O)[C@H](CC(C)C)NC(=O)[C@H](CC(C)C)NC(=O)OCc1ccccc1` [MG-132] (Cbz-Leu-Leu-Leu-aldehyde), the inhibition entry (with HeLa [19]; in data set [20]; in data set [21]; in data set [22]) was “Active” throughout. In addition, in the data set on HeLa [12], the Activity is listed as 5.6%.

One may read the IC50 as the point on the concentration scale where inhibition reaches its midpoint. Usually CC50 stands for the concentration at which the toxic effect on the cells reaches its halfway point. The term Ki denotes the dissociation constant of the complex between target and ligand, obtained from inhibition or displacement.
